Test results published in ChEMBL document CHEMBL1150811, “New modified eremophilanes from the roots of Psacalium radulifolium” (J Nat Prod, 2001).
Converted amounts (≈) assume the structure as drawn.

What was measured:
Proteus mirabilis = experiment: Antimicrobial activity against Proteus mirabilis ATCC 12453; assay type: functional
Outline: (§1)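 Agar dilution: each natural product suspended in 10% DMSO and added at various concentrations to melted agar in Petri dishes; plates incubated 24 h at 37 °C; gentamicin and nystatin as reference standards; run in duplicate.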

Pseudomonas aeruginosa = experiment: Antimicrobial activity against Pseudomonas aeruginosa ATCC 27853; assay type: functional; outline: as §1
Candida albicans = experiment: Antimicrobial activity against Candida albicans ATCC 10231; assay type: functional; outline: as §1
Escherichia coli = experiment: Antimicrobial activity against Escherichia coli ATCC 8937; assay type: functional; outline: as §1
Artemia salina = experiment: Toxicity against Artemia salina; assay type: organism-based; conditions: in vivo
Staphylococcus aureus = experiment: Antimicrobial activity against Staphylococcus aureus ATCC 6358

| Structure (SMILES) | MIC (Proteus mirabilis) [µg/mL] | MIC (Pseudomonas aeruginosa) [µg/mL] | MIC (Candida albicans) [µg/mL] | MIC (Escherichia coli) [µg/mL] | LD50 (Artemia salina) [ppm] | MIC (Staphylococcus aureus) [µg/mL] |
| --- | --- | --- | --- | --- | --- | --- |
| COc1c2c(c(C)c3c(C)coc13)[C@@H](C)CC=C2 | > 400 | > 400 | > 400 | > 400 | > 1000 | 400 (≈ 1650 µM) |
| C[C@H]1CCCc2c(O)c(O)c3c(c21)COC(=O)C3(C)O (mixture of isomers) |  | > 400 | > 400 | > 400 | 230 | 200 |
| Cc1coc2c1C(C)(O)C1=C(CCC[C@@H]1C)C2=O (mixture of isomers) [cacalone/epi-cacalone] | > 1000 | > 1000 | > 1000 | > 1000 | 269 | 250 |
| Cc1coc2c(O)c3c(c(Cc4oc5c(O)c6c(c(C)c5c4C)[C@@H](C)CCC6)c12)[C@@H](C)CCC3 [ADENOSTIN A] |  | > 400 | > 400 | > 400 | 230 | 50 (≈ 109 µM) |
| Cc1coc2c(O)c3c(c(C)c12)[C@@H](C)CCC3 [CACALOL] | 12 (≈ 52.1 µM) | > 400 | 12 (≈ 52.1 µM) | 25 (≈ 109 µM) | 12 | 12 (≈ 52.1 µM) |
| CC(=O)O[C@@H]1c2c(C)coc2C(=O)C2=CCC[C@H](C)[C@]21C [DECOMPOSTIN] | > 400 | > 400 | > 400 | > 400 | > 1000 | > 400 |
| C/C=C\C(=O)O[C@@H]1c2c(C)coc2C(=O)C2=CCC[C@H](C)[C@]21C [NEOADENOSTYLONE] |  | > 400 | > 400 | > 400 | 21.7 | > 400 |
| COc1c2c(c(C)c3c1OC(=O)[C@@]3(C)O)[C@@H](C)CCC2 [RADULIFOLIN B] |  | > 400 | > 400 | > 400 | 52.5 | 100 (≈ 362 µM) |
